# Experiments:
# [1] = biological target: Gonadotropin-releasing hormone receptor (Homo sapiens, UniProt P30968, Y290Q); test: Displacement of [125I]-His5, D-Tyr6]GnRH from mutant GnRHR, GnRHR Y290Q
# [2] = biological target: Gonadotropin-releasing hormone receptor (Homo sapiens, UniProt P30968, D293A); test: Displacement of [125I]-His5, D-Tyr6]GnRH from mutant GnRHR, GnRHR D293A
# How it was run: (§1)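 Human GnRH-R (wild type or site-directed point mutant) was transiently expressed in COS-7 cells by electroporation, with cells cultured 36-48 h before membranes were prepared. Membranes (5-20 µg per point) were incubated 2 h at room temperature with 0.3 nM tracer and varying competitor in HEPES pH 7.5, 150 mM NaCl, 0.1% BSA, then filtered and counted.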
# [3] = biological target: Gonadotropin-releasing hormone receptor (Homo sapiens, UniProt P30968, L300A); test: Displacement of [125I]-His5, D-Tyr6]GnRH from mutant GnRHR, GnRHR L300A; how it was run: as §1
# Gonadotropin-releasing hormone receptor (Homo sapiens, UniProt P30968, L300A), sequence (P30968 whole entry L300A): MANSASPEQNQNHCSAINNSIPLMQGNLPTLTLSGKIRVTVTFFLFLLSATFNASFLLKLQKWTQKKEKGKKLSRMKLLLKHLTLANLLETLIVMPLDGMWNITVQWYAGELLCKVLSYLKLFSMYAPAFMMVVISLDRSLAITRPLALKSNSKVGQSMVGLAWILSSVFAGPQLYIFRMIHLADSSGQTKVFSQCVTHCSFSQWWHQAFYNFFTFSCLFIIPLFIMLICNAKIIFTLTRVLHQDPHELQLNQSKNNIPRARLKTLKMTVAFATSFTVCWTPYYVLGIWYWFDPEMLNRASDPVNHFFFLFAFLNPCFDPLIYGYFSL
# [4] = biological target: Gonadotropin-releasing hormone receptor (Homo sapiens, UniProt P30968, L300K); test: Displacement of [125I]-His5, D-Tyr6]GnRH from mutant GnRHR, GnRHR L300K; how it was run: as §1
# Gonadotropin-releasing hormone receptor (Homo sapiens, UniProt P30968, L300K), sequence (P30968 whole entry L300K): as the sequence (P30968 whole entry L300A) above, with A300K counted along it
# [5] = biological target: Gonadotropin-releasing hormone receptor (Homo sapiens, UniProt P30968, L300V); test: Displacement of [125I]-His5, D-Tyr6]GnRH from mutant GnRHR, GnRHR L300V; how it was run: as §1
# [6] = biological target: Gonadotropin-releasing hormone receptor (Homo sapiens, UniProt P30968, D302A); test: Displacement of [125I]-His5, D-Tyr6]GnRH from mutant GnRHR, GnRHR D302A; how it was run: as §1
# [7] = biological target: Gonadotropin-releasing hormone receptor (Homo sapiens, UniProt P30968, D302N); test: Displacement of [125I]-His5, D-Tyr6]GnRH from mutant GnRHR, GnRHR D302N; how it was run: as §1
# [8] = biological target: Gonadotropin-releasing hormone receptor (Homo sapiens, UniProt P30968, D302Q); test: Displacement of [125I]-His5, D-Tyr6]GnRH from mutant GnRHR, GnRHR D302Q; how it was run: as §1
# Gonadotropin-releasing hormone receptor (Homo sapiens, UniProt P30968, D302Q), sequence (P30968 whole entry D302Q): as the sequence (P30968 whole entry L300A) above, with A300L, D302Q counted along it
# [9] = biological target: Gonadotropin-releasing hormone receptor (Homo sapiens, UniProt P30968, N305A); test: Displacement of [125I]-His5, D-Tyr6]GnRH from mutant GnRHR, GnRHR N305A; how it was run: as §1
# Gonadotropin-releasing hormone receptor (Homo sapiens, UniProt P30968, N305A), sequence (P30968 whole entry N305A): as the sequence (P30968 whole entry L300A) above, with A300L, N305A counted along it
# [10] = biological target: Gonadotropin-releasing hormone receptor (Homo sapiens, UniProt P30968, H306K); test: Displacement of [125I]-His5, D-Tyr6]GnRH from mutant GnRHR, GnRHR H306K; how it was run: as §1
# [11] = biological target: Gonadotropin-releasing hormone receptor (Homo sapiens, UniProt P30968, F309L); test: Displacement of [125I]-His5, D-Tyr6]GnRH from mutant GnRHR, GnRHR F309L; how it was run: as §1
# [12] = biological target: Gonadotropin-releasing hormone receptor (Homo sapiens, UniProt P30968, F309Q); test: Displacement of [125I]-His5, D-Tyr6]GnRH from mutant GnRHR, GnRHR F309Q; how it was run: as §1
# [13] = biological target: Gonadotropin-releasing hormone receptor (Homo sapiens, UniProt P30968, W280F); test: Displacement of [125I]-His5, D-Tyr6]GnRH from mutant GnRHR, GnRHR W280F
# Gonadotropin-releasing hormone receptor (Homo sapiens, UniProt P30968, W280F), sequence (P30968 whole entry W280F): as the sequence (P30968 whole entry L300A) above, with W280F, A300L counted along it
# [14] = biological target: Gonadotropin-releasing hormone receptor (Homo sapiens, UniProt P30968, Y283F); test: Displacement of [125I]-His5, D-Tyr6]GnRH from mutant GnRHR, GnRHR Y283F
# [15] = biological target: Gonadotropin-releasing hormone receptor (Homo sapiens, UniProt P30968, Y284L); test: Displacement of [125I]-His5, D-Tyr6]GnRH from mutant GnRHR, GnRHR Y284L
# Gonadotropin-releasing hormone receptor (Homo sapiens, UniProt P30968, Y284L), sequence (P30968 whole entry Y284L): as the sequence (P30968 whole entry L300A) above, with Y284L, A300L counted along it
# [16] = biological target: Gonadotropin-releasing hormone receptor (Homo sapiens, UniProt P30968, M24A); test: Displacement of [125I]-His5, D-Tyr6]GnRH from mutant GnRHR, GnRHR M24A; how it was run: as §1
# Gonadotropin-releasing hormone receptor (Homo sapiens, UniProt P30968, M24A), sequence (P30968 whole entry M24A): as the sequence (P30968 whole entry L300A) above, with M24A, A300L counted along it
# [17] = biological target: Gonadotropin-releasing hormone receptor (Homo sapiens, UniProt P30968, M24I); test: Displacement of [125I]-His5, D-Tyr6]GnRH from mutant GnRHR, GnRHR M24I; how it was run: as §1
# [18] = biological target: Gonadotropin-releasing hormone receptor (Homo sapiens, UniProt P30968, K115Q); test: Displacement of [125I]-His5, D-Tyr6]GnRH from mutant GnRHR, GnRHR K115Q; how it was run: as §1
# [19] = biological target: Gonadotropin-releasing hormone receptor (Homo sapiens, UniProt P30968, S168A); test: Displacement of [125I]-His5, D-Tyr6]GnRH from mutant GnRHR, GnRHR S168A
# [20] = biological target: Gonadotropin-releasing hormone receptor (Homo sapiens, UniProt P30968, H182A); test: Displacement of [125I]-His5, D-Tyr6]GnRH from mutant GnRHR, GnRHR H182A; how it was run: as §1
# Gonadotropin-releasing hormone receptor (Homo sapiens, UniProt P30968, H182A), sequence (P30968 whole entry H182A): as the sequence (P30968 whole entry L300A) above, with H182A, A300L counted along it
# [21] = biological target: Gonadotropin-releasing hormone receptor (Homo sapiens, UniProt P30968, H182E); test: Displacement of [125I]-His5, D-Tyr6]GnRH from mutant GnRHR, GnRHR H182E; how it was run: as §1
# Gonadotropin-releasing hormone receptor (Homo sapiens, UniProt P30968, H182E), sequence (P30968 whole entry H182E): as the sequence (P30968 whole entry L300A) above, with H182E, A300L counted along it
# [22] = biological target: Gonadotropin-releasing hormone receptor (Homo sapiens, UniProt P30968, Q189K); test: Displacement of [125I]-His5, D-Tyr6]GnRH from mutant GnRHR, GnRHR Q189K; how it was run: as §1
# [23] = biological target: Gonadotropin-releasing hormone receptor (Homo sapiens, UniProt P30968, T190K); test: Displacement of [125I]-His5, D-Tyr6]GnRH from mutant GnRHR, GnRHR T190K
# Gonadotropin-releasing hormone receptor (Homo sapiens, UniProt P30968, T190K), sequence (P30968 whole entry T190K): as the sequence (P30968 whole entry L300A) above, with T190K, A300L counted along it
# [24] = biological target: Gonadotropin-releasing hormone receptor (Homo sapiens, UniProt P30968, K191E); test: Displacement of [125I]-His5, D-Tyr6]GnRH from mutant GnRHR, GnRHR K191E; how it was run: as §1
# [25] = biological target: Gonadotropin-releasing hormone receptor (Homo sapiens, UniProt P30968, S203E); test: Displacement of [125I]-His5, D-Tyr6]GnRH from mutant GnRHR, GnRHR S203E
# Gonadotropin-releasing hormone receptor (Homo sapiens, UniProt P30968, S203E), sequence (P30968 whole entry S203E): as the sequence (P30968 whole entry L300A) above, with S203E, A300L counted along it
# [26] = biological target: Gonadotropin-releasing hormone receptor (Homo sapiens, UniProt P30968, N27E); test: Displacement of [125I]-His5, D-Tyr6]GnRH from mutant GnRHR, GnRHR N27E; how it was run: as §1
# Gonadotropin-releasing hormone receptor (Homo sapiens, UniProt P30968, N27E), sequence (P30968 whole entry N27E): as the sequence (P30968 whole entry L300A) above, with N27E, A300L counted along it
# [27] = biological target: Gonadotropin-releasing hormone receptor (Homo sapiens, UniProt P30968, E111K); test: Displacement of [125I]-His5, D-Tyr6]GnRH from mutant GnRHR, GnRHR E111K; how it was run: as §1
# [28] = biological target: Gonadotropin-releasing hormone receptor (Homo sapiens, UniProt P30968, E111Q); test: Displacement of [125I]-His5, D-Tyr6]GnRH from mutant GnRHR, GnRHR E111Q; how it was run: as §1
# [29] = biological target: Gonadotropin-releasing hormone receptor (Homo sapiens, UniProt P30968, L112F); test: Displacement of [125I]-His5, D-Tyr6]GnRH from mutant GnRHR, GnRHR L112F; how it was run: as §1
# [30] = biological target: Gonadotropin-releasing hormone receptor (Homo sapiens, UniProt P30968, Q208E); test: Displacement of [125I]-His5, D-Tyr6]GnRH from mutant GnRHR, GnRHR Q208E
# Gonadotropin-releasing hormone receptor (Homo sapiens, UniProt P30968, Q208E), sequence (P30968 whole entry Q208E): as the sequence (P30968 whole entry L300A) above, with Q208E, A300L counted along it
# Gonadotropin-releasing hormone receptor (Homo sapiens, UniProt P30968, D293A), sequence (P30968 whole entry D293A): as the sequence (P30968 whole entry L300A) above, with D293A, A300L counted along it
IC50 [1] [nM],IC50 [2] [nM],IC50 [3] [nM],IC50 [4] [nM],IC50 [5] [nM],IC50 [6] [nM],IC50 [7] [nM],IC50 [8] [nM],IC50 [9] [nM],IC50 [10] [nM],IC50 [11] [nM],IC50 [12] [nM],IC50 [13] [nM],IC50 [14] [nM],IC50 [15] [nM],IC50 [16] [nM],IC50 [17] [nM],IC50 [18] [nM],IC50 [19] [nM],IC50 [20] [nM],other results,SMILES
192,5.7,18.2,35.3,6.5,42.2,16.5,26.5,12.7,66.2,37.7,65.1,10.3,316,186,5.9,2.2,8.2,4,6.6,IC50 [21]: 3.6 nM; IC50 [22]: 2.4 nM; IC50 [23]: 3.7 nM; IC50 [24]: 3.7 nM; IC50 [25]: 2.9 nM; IC50 [26]: 3.8 nM; IC50 [27]: 10.5 nM; IC50 [28]: 3.3 nM; IC50 [29]: 2.7 nM; IC50 [30]: 15 nM,CC(C)C[C@H](NC(=O)[C@@H](Cc1ccc(O)cc1)NC(=O)[C@H](Cc1c[nH]cn1)NC(=O)[C@H](CO)NC(=O)[C@H](Cc1c[nH]c2ccccc12)NC(=O)[C@H](Cc1c[nH]cn1)NC(=O)[C@@H]1CCC(=O)N1)C(=O)N[C@@H](CCCN=C(N)N)C(=O)N1CCC[C@H]1C(=O)NCC(N)=O
229,24.5,87.9,277,164,11,27.3,20.6,3.7,101,60.1,222,139,108,277,17.9,23.2,27,8.9,3.7,IC50 [21]: 7.6 nM; IC50 [22]: 15.8 nM; IC50 [23]: 19.8 nM; IC50 [24]: 11 nM; IC50 [25]: 15.1 nM; IC50 [26]: 10.8 nM; IC50 [27]: 13.6 nM; IC50 [28]: 11.5 nM; IC50 [29]: 29.5 nM; IC50 [30]: 6 nM,COc1c(C)cc(-c2[nH]c3ccc(C(C)(C)C(=O)N(CC(C)C)CC(C)C)cc3c2[C@H](C)CNCCc2ccccc2)cc1C

# Reference: ChEMBL document CHEMBL1147748, “Overlapping, nonidentical binding sites of different classes of nonpeptide antagonists for the human gonadotropin-releasing hormone receptor” (J Med Chem, 2006)
